Reference: ChEMBL document CHEMBL2311333, “Synthesis and antimycobacterial evaluation of pyrazinamide derivatives with benzylamino substitution” (Bioorg Med Chem Lett, 2013)

Columns and labels:
Mycobacterium avium [1] = experiment: Antimycobacterial activity against Mycobacterium avium CNCTC My 152/73 after 10 to 14 days by microdilution panel method; assay type: functional
Summary of the method: (§1)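 Whole-cell microdilution panel assay on strains from the Czech National Collection of Type Cultures (M. tuberculosis H37Rv My 331/88, M. avium ssp. avium Chester My 80/72, M. avium My 152/73). MIC (μg/mL) was read visually as the lowest concentration of compound that inhibited mycobacterial growth.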

[2] = Selectivity index, ratio of IC50 for human HepG2 cells to MIC for Mycobacterium tuberculosis H37Rv CNCTC My 331/88; assay type: functional
Summary of the method: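 Cytotoxicity was measured as the decrease in viability of human liver Hep G2 cells, read colorimetrically by tetrazolium salt reduction over a dilution series. IC50 was taken from this readout, and SI was calculated as the Hep G2 IC50 divided by the M. tuberculosis H37Rv MIC from the microdilution panel assay.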

Mycobacterium avium [3] = experiment: Antimycobacterial activity against Mycobacterium avium CNCTC My 80/72 after 10 to 14 days by microdilution panel method; assay type: functional; summary of the method: as §1
Mycobacterium kansasii = experiment: Antimycobacterial activity against Mycobacterium kansasii CNCTC My 235/80 after 10 to 14 days by microdilution panel method; assay type: functional
Summary of the method: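 Microdilution panel method. Strain obtained from Czech National Collection of Type Cultures (CNCTC My 235/80). MIC in μg/mL read visually as the lowest compound concentration that inhibited mycobacterial growth.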

[4] = Lipophilicity, log K of the compound in methanol-water mixture by HPLC analysis; assay type: physicochemical
[5] = tested on: Mycobacterium tuberculosis; experiment: Antimycobacterial activity against Mycobacterium tuberculosis H37Rv CNCTC My 331/88 after 10 to 14 days by microdilution panel method; assay type: functional; summary of the method: as §1
HepG2 = experiment: Cytotoxicity against human HepG2 cells; assay type: cell-based
[6] = tested on: Mycobacterium tuberculosis; experiment: Ratio of pyrazinamide MIC to compound MIC for Mycobacterium tuberculosis H37Rv CNCTC My 331/88; assay type: functional

| Compound | MIC (Mycobacterium avium [1]) | Selectivity Index [2] | MIC (Mycobacterium avium [3]) | MIC (Mycobacterium kansasii) | log K [4] | MIC [5] | IC50 (HepG2) [µM] | Ratio [6] |
| --- | --- | --- | --- | --- | --- | --- | --- | --- |
| COc1ccc(CNc2nc(C#N)cnc2C#N)cc1 | > 100 µg/mL | 0.5 | > 100 µg/mL | 99 µM | 0.3259 | 188 µM | 95.9 |  |
| N#Cc1cnc(C(N)=O)c(NCc2ccccc2)n1 | > 100 µg/mL |  | > 100 µg/mL | > 100 µg/mL | 0.326 | > 100 µg/mL |  |  |
| Cc1ccc(CNc2nc(C#N)cnc2C(N)=O)cc1 | > 100 µg/mL | 1.2 | > 100 µg/mL | > 100 µg/mL | 0.5533 | 47 µM | 54.6 |  |
| COc1ccc(CNc2nc(C#N)cnc2C(N)=O)cc1 | > 100 µg/mL |  | > 100 µg/mL | > 100 µg/mL | 0.3074 | > 100 µg/mL |  |  |
| N#Cc1cnc(C(N)=O)c(NCc2ccc(N)cc2)n1 | > 100 µg/mL | >21.3 | > 100 µg/mL | > 100 µg/mL | -0.2005 | 47 µM | > 1000 |  |
| N#Cc1cnc(C(N)=O)c(NCc2cccc(Cl)c2)n1 | > 100 µg/mL |  | > 100 µg/mL | > 100 µg/mL | 0.5141 | > 100 µg/mL |  |  |
| N#Cc1cnc(C(N)=O)c(NCc2ccc(Cl)cc2)n1 | > 100 µg/mL |  | > 100 µg/mL | > 100 µg/mL | 0.5421 | > 100 µg/mL |  |  |
| N#Cc1cnc(C(N)=O)c(NCc2ccc(Cl)c(Cl)c2)n1 | > 100 µg/mL |  | > 100 µg/mL | > 100 µg/mL | 0.7353 | > 100 µg/mL |  |  |
| N#Cc1cnc(C(N)=O)c(NCc2cccc([N+](=O)[O-])c2)n1 | > 100 µg/mL | 5.4 | > 100 µg/mL | > 100 µg/mL | 0.1331 | 84 µM | 457 |  |
| N#Cc1cnc(C(N)=O)c(NCc2cccc(C(F)(F)F)c2)n1 | > 100 µg/mL | 0.4 | > 100 µg/mL | > 100 µg/mL | 0.5104 | 78 µM | 27.8 |  |
| N#Cc1cnc(C#N)c(NCc2ccccc2)n1 | 53 µM | 1.1 | 106 µM | 106 µM | 0.335 | 53 µM | 60.8 |  |
| Cc1ccc(CNc2nc(C#N)cnc2C#N)cc1 | > 100 µg/mL | 2.8 | > 100 µg/mL | > 100 µg/mL | 0.5598 | 25 µM | 70.8 | 2 |
| N#Cc1cnc(C#N)c(NCc2ccc(N)cc2)n1 | > 100 µg/mL | 5.5 | > 100 µg/mL | > 100 µg/mL | -0.1621 | 100 µM | 549 |  |
| N#Cc1cnc(C#N)c(NCc2cccc(Cl)c2)n1 | > 100 µg/mL | 0.9 | > 100 µg/mL | 46 µM | 0.5456 | 46 µM | 40 |  |
| N#Cc1cnc(C#N)c(NCc2ccc(Cl)cc2)n1 | > 100 µg/mL | 0.4 | > 100 µg/mL | 46 µM | 0.5735 | 93 µM | 35.5 |  |
| N#Cc1cnc(C#N)c(NCc2ccc(Cl)c(Cl)c2)n1 | > 100 µg/mL |  | > 100 µg/mL | > 100 µg/mL | 0.783 | > 100 µg/mL |  |  |
| N#Cc1cnc(C#N)c(NCc2cccc([N+](=O)[O-])c2)n1 | > 100 µg/mL |  | > 100 µg/mL | > 100 µg/mL | 0.2049 | > 100 µg/mL |  |  |
| N#Cc1cnc(C#N)c(NCc2cccc(C(F)(F)F)c2)n1 | > 100 µg/mL |  | > 100 µg/mL | > 100 µg/mL | 0.5615 | > 100 µg/mL |  |  |
| Cc1ccccc1CNc1nc(C#N)cnc1C#N | > 100 µg/mL |  | > 100 µg/mL | > 100 µg/mL | 0.5043 | > 100 µg/mL |  |  |
| NNC(=O)c1ccncc1 [ISONIAZID] | 23 µM |  | 46 µM | 91 µM |  | 11 µM |  |  |
| NC(=O)c1cnccn1 [PYRAZINAMIDE] | > 100 µg/mL | 775 | > 100 µg/mL | > 100 µg/mL |  | 51 µM |  |  |
